ChEMBL document CHEMBL1777729, “Structure-based lead identification of ATP-competitive MK2 inhibitors” (Bioorg Med Chem Lett, 2011)
Converted amounts (≈) assume the structure as drawn.

Key:
[1] = Kinetic solubility of the compound at pH 7.4; format: physicochemical; settings: buffer
[2] = test system: THP-1; test: Antiinflammatory activity in human THP1 cells assessed as inhibition of LPS-induced TNFalpha production at 10 uM treated 30 mins before LPS challenge measured after 4 hrs by ELISA; format: functional
[3] = target: MAP kinase-activated protein kinase 2 (Homo sapiens, UniProt P49137); test: Inhibition of MK2 pretreated for 30 mins before substrate addition measured after 2 hrs by IMAP assay
MAP kinase-activated protein kinase 2, sequence (P49137 whole entry): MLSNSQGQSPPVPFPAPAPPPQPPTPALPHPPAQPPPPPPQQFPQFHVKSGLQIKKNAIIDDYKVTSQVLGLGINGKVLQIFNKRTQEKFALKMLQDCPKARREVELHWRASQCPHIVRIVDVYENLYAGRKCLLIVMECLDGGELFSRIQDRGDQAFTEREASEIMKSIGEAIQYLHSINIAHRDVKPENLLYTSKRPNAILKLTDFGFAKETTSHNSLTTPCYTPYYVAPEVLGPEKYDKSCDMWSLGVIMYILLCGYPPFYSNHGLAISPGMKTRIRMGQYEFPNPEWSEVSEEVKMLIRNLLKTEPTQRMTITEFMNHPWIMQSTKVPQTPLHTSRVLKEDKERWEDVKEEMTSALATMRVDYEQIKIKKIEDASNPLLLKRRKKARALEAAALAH

[4] = Half life in rat liver microsomes; format: ADME, Microsome
[5] = test system: PBMC; test: Antiinflammatory activity in human PBMC cells assessed as inhibition of LPS-induced TNFalpha production treated 30 mins before LPS challenge measured after 4 hrs by ELISA; format: functional, cell-based
[6] = test system: THP-1; test: Antiinflammatory activity in human THP1 cells assessed as inhibition of LPS-induced TNFalpha production treated 30 mins before LPS challenge measured after 4 hrs by ELISA; format: functional, cell-based
How it was run: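 THP1 cells seeded at 1.5 × 10^5 per well in DMEM F12 and rested ≥18 h at 37 °C, 5–7% CO2, humidified. Compounds added in DMSO (0.1% final) for 30 min, then LPS added. After 4 h at 37 °C, TNFα in the culture medium was quantified by ELISA. EC50 from duplicates per dilution.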

[7] = test system: Rattus norvegicus; test: Antiinflammatory activity in sc dosed rat assessed as inhibition of LPS-induced TNFalpha production in serum administered 1 hr before LPS challenge measured after 1.5 hrs by ELISA
[8] = AUC in rat at 10 umol/kg, sc; format: ADME, organism-based; settings: plasma
How it was run: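 Rat PK after subcutaneous dosing at 10 µmol/kg; exposure expressed as AUC.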

[9] = test system: Rattus norvegicus; test: Antiinflammatory activity in rat assessed as inhibition of LPS-induced TNFalpha production in serum at 12.5 mg/kg, iv administered 1 hr before LPS challenge measured after 1.5 hrs by ELISA
[10] = test system: Rattus norvegicus; test: Antiinflammatory activity in rat assessed as inhibition of LPS-induced TNFalpha production in serum at 30 mg/kg, sc administered 1 hr before LPS challenge measured after 1.5 hrs by ELISA
[11] = Half life in human liver microsomes; format: ADME, Microsome
[12] = Plasma protein binding in plasma; format: ADME, cell-free; settings: read-out: PPB (converted)
[13] = AUC in rat at 10 umol/kg, po; format: ADME, organism-based; settings: plasma
How it was run: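 Rat PK after oral dosing at 10 µmol/kg; exposure expressed as AUC.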

[14] = AUC in rat at 4 umol/kg, iv; format: ADME, organism-based; settings: plasma
[15] = test system: Rattus norvegicus; test: Antiinflammatory activity in rat assessed as inhibition of LPS-induced TNFalpha production in serum at 10 mg/kg, sc administered 1 hr before LPS challenge measured after 1.5 hrs by ELISA
[16] = Permeability across human Caco2 cells; format: ADME, cell-based; settings: Caco-2, read-out: permeability
[17] = Permeability of the compound by PAMPA; format: ADME; settings: read-out: permeability

solubility kinetic [1] [µg/mL] | EC50 [3] [nM] | half-life [4] [min] | half-life [11] [min] | fraction unbound [12] | SMILES | inhibition at 10 µM [2] [%] | also measured
33 (≈ 91.8 µM) | 28 | – | – | – | NCCn1nc(-c2ccnc(-c3cnc4ccccc4c3)c2)cc1C(=O)O | 7 | –
– | 234 | – | – | – | O=C1NCC2(CCCC2)c2[nH]c(-c3ccnc(-c4cnc5ccccc5c4)n3)cc21 | 50 | –
37 (≈ 91.7 µM) | – | > 120 | 91 | 0.03 | O=C1NCC2(CCNCC2)c2[nH]c(-c3ccnc(-c4ccc5c(c4)OCO5)n3)cc21 | – | EC50 [5]: 260 nM; EC50 [6]: 980 nM; inhibition [7]: Dose-dependent effect; AUC [8]: 2.71 µM·h; inhibition in vivo at 12.5 mg/kg [9]: 92%; inhibition in vivo at 30 mg/kg [10]: 85%; AUC [13]: 0.016 µM·h; AUC [14]: 1.26 µM·h; inhibition in vivo at 10 mg/kg [15]: 54%
23 (≈ 56 µM) | 6 | – | – | – | O=C1NCC2(CCNCC2)c2[nH]c(-c3ccnc(-c4cnc5ccccc5c4)n3)cc21 | – | –
– | 151 | – | – | – | NCC1CNC(=O)c2cc(-c3ccnc(-c4cnc5ccccc5c4)c3)nn21 (configuration not stated) | – | –
– | – | 40 | 35 | 0.003 | O=C1NCCc2[nH]c(-c3ccnc(-c4cnc5ccccc5c4)c3)cc21 | 38 | Papp [16]: 0.5 ×10⁻⁶ cm/s; Papp [17]: 0.6 ×10⁻⁶ cm/s
